# Results: ChEMBL document CHEMBL5154669, “G-Quadruplex DNA as a Target in Pathogenic Bacteria: Efficacy of an Extended Naphthalene Diimide Ligand and Its Mode of Action” (J Med Chem, 2022)
# What was measured:
# DNA [1] = assay: Stabilization of Staphylococcus aureus in G-quadruplex DNA GGA AGG AGG GGT GAC AGG G assessed as melting temperature at 10 uM incubated for 16 hrs […]; format: nucleic-acid assay
# How it was run: (§1)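 Readout was CD melting, not FRET: 2.5 μM oligonucleotide in 10 mM lithium cacodylate pH 7.4 with KCl set per sequence (initial Tm 60-70 °C). Annealed 95 °C 5 min, cooled to room temperature over 4 h, then ligand 10 μM (4 equiv) equilibrated 16 h at 20 °C. Ellipticity at 260 nm tracked every 0.1 °C, 20-95 °C at 5 °C/min; Tm by van't Hoff two-state fit.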
# Enterococcus faecalis [2] = assay: Antibacterial activity against Enterococcus faecalis V583 assessed as inhibition of bacterial growth incubated for 20 hrs by CLSI based broth microdilution method; format: functional
# How it was run: (§2)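 Broth microdilution in cation-adjusted Mueller-Hinton broth following CLSI guidelines. DMSO stocks were at 10 mM; compounds were twofold serially diluted over 128 to 2 μM. The inoculum was at 5 × 10⁵, prepared from colonies grown 20 h at 37 °C and adjusted to 0.5 McFarland. Plates ran 20 h at 37 °C with OD600 read-out. MIC was the lowest concentration inhibiting visible growth, in triplicate.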
# DNA [3] = assay: Stabilization of Escherichia coli in G-quadruplex DNA GGG GGA GGA GGA CGG GGG assessed as melting temperature at 10 uM incubated for 16 hrs by […]; format: nucleic-acid assay; how it was run: as §1
# Acinetobacter baumannii [4] = assay: Bacteriostatic activity against Acinetobacter baumannii LMG 01041 assessed as inhibition of bacterial growth; format: functional
# How it was run: (§3)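 A standard MIC plate (128–2 μM, cMHB, 20 h, 37 °C) was read at OD600. Each well then seeded at 10% a fresh compound-free cMHB plate, grown another 20 h at 37 °C and read at OD600. No growth at the same concentration in both plates counted as bactericidal. Growth above the MIC counted as bacteriostatic. Done in triplicate.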
# Enterococcus faecium = assay: Antibacterial activity against Enterococcus faecium LMG 11423 assessed as inhibition of bacterial growth incubated for 20 hrs by CLSI based broth microdilution method; conditions: LMG 11423, 20 h
# Acinetobacter baumannii [5] = assay: Antimicrobial activity against Acinetobacter baumannii LMG 01041 assessed as inhibition of bacterial growth in presence of D11 incubated for 20 hrs; conditions: LMG 01041, 20 h
# Enterobacter cloacae [6] = assay: Antibacterial activity against Enterobacter cloacae LMG 02783 assessed as inhibition of bacterial growth incubated for 20 hrs by CLSI based broth microdilution method; format: functional; how it was run: as §2
# DNA [7] = assay: Stabilization of Escherichia coli in G-quadruplex DNA GGG GCG GGG TGG GTT GG assessed as melting temperature at 10 uM incubated for 16 hrs by FRET method; format: nucleic-acid assay
# [8] = Toxicity against Galleria mellonella assessed as survival at 5 to 128 mg/kg measured after 5 days; format: organism-based; conditions: in vivo, dose 5-128 mg/kg, time 5 day, read-out: Activity
# How it was run: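 For uninfected larvae, 20 per treatment, 10 µL was injected into the hemocoel through the last left proleg to give 8, 16, 32, 64 or 128 mg/kg. NaCl 0.9% served as the negative control. Larvae were held at 37 °C for 5 d, with mortality recorded daily.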
# Bacillus cereus [9] = assay: Antimicrobial activity against Bacillus cereus ATCC 10987 assessed as inhibition of bacterial growth in presence of D11 incubated for 20 hrs; conditions: ATCC 10987, 20 h
# Enterococcus faecalis [10] = assay: Bacteriostatic activity against Enterococcus faecalis V583 assessed as inhibition of bacterial growth; format: functional; how it was run: as §3
# DNA [11] = assay: Stabilization of Staphylococcus aureus in G Quadruplex DNA GGGGCTAATTGGGGCTGGTGG assessed as change in melting temperature at 10 uM incubated for 16 hrs by […]; format: nucleic-acid assay; how it was run: as §1
# Pseudomonas aeruginosa [12] = assay: Antimicrobial activity against Pseudomonas aeruginosa LMG 6395 assessed as inhibition of bacterial growth in presence of D11 incubated for 20 hrs; conditions: LMG 6395, 20 h
# Staphylococcus aureus [13] = assay: Bacteriostatic activity against Staphylococcus aureus LMG 8224 assessed as inhibition of bacterial growth; format: functional; how it was run: as §3
# [14] = system: Staphylococcus epidermidis; assay: Antibacterial activity against Staphylococcus epidermidis Tu3298 assessed as inhibition of bacterial growth incubated for 20 hrs by CLSI based broth microdilution method; format: functional; how it was run: as §2
# Escherichia coli [15] = assay: Antimicrobial activity against Escherichia coli LMG 8223 assessed as inhibition of bacterial growth in presence of D11 incubated for 20 hrs; conditions: LMG 8223, 20 h
# DNA [16] = assay: Stabilization of Escherichia coli in G-quadruplex DNA GGT GGG GAG GGG TAA GGG G assessed as change in melting temperature at 10 uM incubated for 16 hrs by FRET method; format: nucleic-acid assay; conditions: in the assay text read “by CD melting method” for “by FRET method”; how it was run: as §1
# Enterococcus faecalis [17] = assay: Antibacterial activity against Enterococcus faecalis LMG 08222 assessed as inhibition of bacterial growth incubated for 20 hrs by CLSI based broth microdilution method; format: functional; how it was run: as §2
# Bacillus cereus [18] = assay: Antibacterial activity against Bacillus cereus ATCC 14579 assessed as inhibition of bacterial growth incubated for 20 hrs by CLSI based broth microdilution method; format: functional; how it was run: as §2
# Staphylococcus aureus [19] = assay: Antibacterial activity against Staphylococcus aureus LMG 8224; format: functional, organism-based; conditions: DDE = dose-dependent effect
# How it was run: (§4)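 Cultures were inoculated at 2% and grown at 37 °C, with OD600 read every 5 min for 8 h. NDI-10 was added at exponential-phase onset (~3 h). Concentrations were 32, 16, 8 and 4 μM for E. coli, and 16, 8, 4 and […] μM for the Gram-positive strains.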
# Enterobacter cloacae [20] = assay: Antimicrobial activity against Enterobacter cloacae LMG 02783 assessed as inhibition of bacterial growth in presence of D11 incubated for 20 hrs; conditions: LMG 02783, 20 h
# Escherichia coli [21] = assay: Bactericidal against Escherichia coli LMG 8223 assessed as inhibition of bacterial growth; format: functional; how it was run: as §3
# Klebsiella pneumoniae = assay: Antimicrobial activity against Klebsiella pneumoniae LMG 20218 assessed as inhibition of bacterial growth in presence of D11 incubated for 20 hrs; conditions: LMG 20218, 20 h
# Escherichia coli [22] = assay: Antibacterial activity against Escherichia coli LMG 8223 assessed as inhibition of bacterial growth incubated for 20 hrs by CLSI based broth microdilution method; format: functional; how it was run: as §2
# DNA [23] = assay: Stabilization of Escherichia coli in G-quadruplex DNA GGG GGA GGA GGA CGG GGG assessed as change in melting temperature at 10 uM incubated for 16 hrs by FRET method; format: nucleic-acid assay; conditions: in the assay text read “by CD melting method” for “by FRET method”; how it was run: as §1
# Escherichia coli [24] = assay: Antibacterial activity against Escherichia coli LMG 8223; format: functional, organism-based; conditions: DDE = dose-dependent effect; how it was run: as §4
# DNA [25] = assay: Stabilization of Escherichia coli in G-quadruplex DNA GGT GGG GAG GGG TAA GGG G assessed as melting temperature at 10 uM incubated for 16 hrs by […]; format: nucleic-acid assay; how it was run: as §1
# Pseudomonas aeruginosa [26] = assay: Bactericidal activity against Pseudomonas aeruginosa LMG 6395 assessed as inhibition of bacterial growth; format: functional; how it was run: as §3
# Bacillus cereus [27] = assay: Antibacterial activity against Bacillus cereus ATCC 10987; format: functional, organism-based; conditions: DDE = dose-dependent effect; how it was run: as §4
smiles,measurement,setting,value
CN(C)CCCn1c(=O)c2ccc3c(=O)n(CCCN(C)C)c(=O)c4c5[nH]c6ccccc6[nH]c5c(c1=O)c2c34.O=C(O)C(F)(F)F.O=C(O)C(F)(F)F,Tm,DNA [1],> 95 °C
same,MIC,Enterococcus faecalis [2],4 µM
same,Tm,DNA [3],> 95 °C
same,MIC,Acinetobacter baumannii [4],128 µM
same,MIC,Enterococcus faecium,4 µM
same,MIC,Acinetobacter baumannii [5],8 µM
same,MIC,Enterobacter cloacae [6],8 µM
same,Tm,DNA [7],82.5 °C
same,survival at 120 h,[8],65%
same,MIC,Bacillus cereus [9],8 µM
same,MIC,Enterococcus faecalis [10],64 µM
same,ΔTm,DNA [11],27.3 °C
same,MIC,Pseudomonas aeruginosa [12],4 µM
same,MIC,Staphylococcus aureus [13],128 µM
same,MIC,[14],16 µM
same,MIC,Escherichia coli [15],< 0.5 µM
same,ΔTm,DNA [16],31 °C
same,MIC,Enterococcus faecalis [17],8 µM
same,MIC,Bacillus cereus [18],8 µM
same,Activity,Staphylococcus aureus [19],Dde
same,MIC,Enterobacter cloacae [20],8 µM
same,MIC,Escherichia coli [21],16 µM
same,MIC,Klebsiella pneumoniae,16 µM
same,MIC,Escherichia coli [22],16 µM
same,ΔTm,DNA [23],> 24.8 °C
same,Activity,Escherichia coli [24],Dde
same,Tm,DNA [25],91 °C
same,MIC,Pseudomonas aeruginosa [26],128 µM
same,Activity,Bacillus cereus [27],Dde
